The results in this text go back to ChEMBL document CHEMBL1129672, “Ionophore properties of monensin derivatives studied on human erythrocytes by 23Na NMR and K+ and H+ potentiometry: relationship with antimicrobial and antimalarial activities” (J Med Chem, 1996).

Values after ≈ are worked out from the molar mass of the structure shown. Bounds are passed on as bounds.

As a reminder, the IC50 is the concentration that gives 50% inhibition. Low readings indicate greater potency in that assay, high ones weaker potency in that assay. The MIC is the lowest concentration that inhibits growth of the organism.

For one assay, the system named is Plasmodium falciparum. The assay is described as follows: In vitro inhibitory activity against Plasmodium falciparum. Format: functional, organism-based. In outline:
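Nigerian strain kept in human erythrocytes, 7% hematocrit, RPMI 1640 + 25 mM Hepes pH 7.4 + 10% AB+ serum, 37 °C, candle jar. Drugs from DMSO stocks (final solvent ≤0.25%), 1–2% hematocrit, 0.3–0.8% parasitemia, 48 h, then [3H]hypoxanthine 12–18 h. Filter-bound counts as % of drug-free control; IC50 from log dose plot, ≥2 experiments in triplicate.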

The test system of another assay is Bacillus cereus. Kind of assay: Minimum Inhibitory concentration against Bacillus cereus ATCC 14579. It is filed as functional. The essentials:
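Broth dilution in Mueller-Hinton broth pH 7.4, 24 h incubation at 27 °C. Ionophores diluted in DMSO across 18 tubes, 100 ug/mL down to 1.56 ng/mL.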

`C[C@@H]1C[C@H](C)[C@@H](C)OC1O` (stereo partly specified): it took 0.0119 µg/mL (≈ 0.0827 µM) to reach half-maximal inhibition in the assay on Plasmodium falciparum (IC50). The compound also gave a minimal inhibitory concentration (MIC) against Bacillus cereus of 0.39 µg/mL (≈ 2.7 µM).
The matching figures for `C[C@@H]1C[C@H](C)[C@@H](C)O[C@@]1(O)CO`: 0.00165 µg/mL (≈ 0.00947 µM) and 1.56 µg/mL (≈ 8.95 µM).
The matching figures for `Cc1ccc(S(=O)(=O)OC[C@]2(O)O[C@H](C)[C@@H](C)C[C@H]2C)cc1`: 0.00125 µg/mL (≈ 0.00381 µM) and 0.78 µg/mL (≈ 2.37 µM).
The matching figures for `C[C@@H]1C[C@H](C)[C@@H](C)O[C@@]1(O)COC(=O)c1cccs1`: 0.0027 µg/mL (≈ 0.00949 µM) and 0.02 µg/mL (≈ 0.0703 µM).
Consider `C[C@H](C[C@H](C)[C@@H](C)O)[C@H](O)CO`, for which the IC50 in the assay with Plasmodium falciparum was found to be 5.25 µg/mL (≈ 29.8 µM). For the same compound, the MIC in the assay on Bacillus cereus is > 50 µg/mL.
The matching figures for `C[C@@H]1C[C@H](C)[C@@H](C)O[C@@]1(O)COC(=O)Nc1ccc(Cl)cc1`: 0.00125 µg/mL (≈ 0.00381 µM) and 0.05 µg/mL (≈ 0.153 µM).
The matching figures for `C[C@@H]1C[C@H](C)[C@@H](C)O[C@@]12COC(c1ccccc1)O2` (stereo partly specified): 0.75 µg/mL (≈ 2.86 µM) and 6.25 µg/mL (≈ 23.8 µM).
The matching figures for `C[C@@H]1C[C@H](C)[C@@H](C)O[C@@]12COC(=O)O2`: 0.00075 µg/mL (≈ 0.00375 µM) and 1.56 µg/mL (≈ 7.79 µM).
